According to ChEMBL document CHEMBL2093137, “WHO-TDR NTD Screening”:
Values after ≈ are worked out from the molar mass of the structure shown.

Experiments:
Trypanosoma cruzi = experiment: WHO-TDR: Chagas disease; assay type: functional, organism-based, Homo sapiens; details: MRC5
Method in brief: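 Each IC50 reflects antiparasitic potency against intracellular amastigotes of Trypanosoma cruzi Tulahuen CL2 beta-galactosidase strain. These were cultured in MRC-5SV2 human lung fibroblasts and exposed to a 10,000-compound diverse Life Chemicals library screened according to published standard procedures with a reference drug as positive control.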

[1] = system: Trypanosoma brucei brucei; experiment: WHO-TDR: Human African Trypanosomiasis (HAT); assay type: functional, organism-based; details: Squib-427
Method in brief: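 A diverse library of 10,000 compounds from Life Chemicals, filtered for drug-likeness and reactive groups, was screened against bloodstream forms of Trypanosoma brucei Squib 427 strain in a whole-organism assay. Previously published standard procedures were followed, with reference drugs serving as positive controls. Antiparasitic potency is given as IC50.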

Leishmania infantum = experiment: WHO-TDR: Leishmaniasis; assay type: functional, organism-based, Mus musculus; details: Macrophage
Method in brief: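 A diverse library of 10,000 compounds from Life Chemicals, filtered for drug-likeness and reactive groups, was screened against whole organisms. The targets were intracellular amastigotes of Leishmania infantum MHOM/MA(BE)/67 growing in murine peritoneal macrophages. Previously published standard procedures were followed, with a reference drug as positive control. Antiparasitic potency is given as IC50.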

Brugia malayi = experiment: WHO-TDR: Lymphatic Filariasis; assay type: functional; design: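 tested at 10 µM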
Method in brief: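 In a whole-organism assay, Brugia malayi microfilariae were screened against a diverse Life Chemicals library that had been filtered for drug-likeness and reactive groups. That library comprised 10,000 compounds. Activity is expressed as percent inhibition and as IC50.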

Plasmodium falciparum K1 = experiment: WHO-TDR: Malaria; assay type: functional, organism-based, Homo sapiens; details: Erythrocyte
Method in brief: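 A diverse library of 10,000 compounds from Life Chemicals, filtered for drug-likeness and reactive groups, was screened against the intra-erythrocytic Plasmodium falciparum K1 strain in human red blood cells. Previously published standard procedures were followed, with a reference drug as positive control. Antiplasmodial potency is given as IC50.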

[2] = WHO-TDR: Cytotoxicity; assay type: toxicity, cell-based; details: human, MRC5 cells
Onchocerca lienalis = experiment: WHO-TDR: Onchocerciasis; assay type: functional; design: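 at 12.5 µM on microfilariae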
Method in brief: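 Microfilariae of Onchocerca ochengi or Onchocerca lienalis, animal pathogens standing in for the human parasite, were exposed to compounds in a whole-organism screen. The compounds came from a 10,000-compound diverse Life Chemicals library filtered for drug-likeness and reactive groups. Results are expressed as percent inhibition and IC50.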

Schistosoma mansoni = experiment: WHO-TDR: Schistosomiasis; assay type: functional; design: concentration or dose not given beside the values
Method in brief: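 In this whole-organism assay, larval and/or adult worms of Schistosoma mansoni (Puerto Rican strain) were exposed to compounds from a diverse Life Chemicals library of 10,000 members. A reference drug served as positive control. Activity is stated as percent inhibition and IC50.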

Compound	IC50 (Trypanosoma cruzi)	IC50 [1]	IC50 (Leishmania infantum)	% Inhibition (Brugia malayi)	IC50 (Plasmodium falciparum K1)	IC50 [2]	% Inhibition (Onchocerca lienalis)	% Inhibition (Schistosoma mansoni)
O=C(CCSc1ccccc1)N(Cc1ccccn1)c1nc2ccccc2s1	0.466 µg/mL (≈ 1.15 µM)	> 12.2 µg/mL	> 12.2 µg/mL	0%	11.3 µg/mL (≈ 28 µM)	> 12.2 µg/mL	11.35%	0%
O=C(Cn1c(S(=O)(=O)Cc2ccccc2)nc2ccccc21)N1CCN(c2ccccc2)CC1	> 14.2 µg/mL	> 14.2 µg/mL	0.461 µg/mL (≈ 0.971 µM)	0%	10.9 µg/mL (≈ 22.9 µM)	> 14.2 µg/mL	11.35%	0%
CSc1ccccc1-c1nnc(NC(=O)c2ccc(Cl)s2)o1	0.416 µg/mL (≈ 1.18 µM)	0.856 µg/mL (≈ 2.43 µM)	> 10.6 µg/mL	0%	> 10.6 µg/mL	> 10.6 µg/mL	86.4%	0%
CCSc1ccccc1C(=O)Nc1nnc(-c2cccs2)o1	0.413 µg/mL (≈ 1.25 µM)	0.656 µg/mL (≈ 1.98 µM)	6.77 µg/mL (≈ 20.4 µM)	0%	> 9.94 µg/mL	5.3 µg/mL (≈ 16 µM)	20%	0%
CCS(=O)(=O)c1cccc(C(=O)Nc2nc3c(s2)CSc2ccccc2-3)c1	0.412 µg/mL (≈ 0.989 µM)	0.395 µg/mL (≈ 0.948 µM)	0.405 µg/mL (≈ 0.972 µM)	0%	> 12.5 µg/mL	4 µg/mL (≈ 9.6 µM)	46.7%	75%
COc1ccc(C)c2sc(N(CCCN(C)C)C(=O)c3ccccc3SC)nc12	5.29 µg/mL (≈ 12.3 µM)	0.432 µg/mL (≈ 1.01 µM)	4.53 µg/mL (≈ 10.5 µM)	0%	0.506 µg/mL (≈ 1.18 µM)	4.42 µg/mL (≈ 10.3 µM)	13.3%	0%
O=C(Nc1ccc2c(c1)N(C(=O)C1CC1)CCC2)c1cccc(C(F)(F)F)c1	0.808 µg/mL (≈ 2.08 µM)	3.69 µg/mL (≈ 9.49 µM)	> 11.7 µg/mL	0%	4.56 µg/mL (≈ 11.7 µM)	> 11.7 µg/mL	13.3%	0%
CCCc1cc(=O)n(CC(=O)Nc2ccc(C)cc2)c(-n2nc(C)cc2C)n1	0.764 µg/mL (≈ 2.01 µM)	6.35 µg/mL (≈ 16.7 µM)	> 11.4 µg/mL	0%	> 11.4 µg/mL	10.5 µg/mL (≈ 27.6 µM)	27.7%	0%
CC(=O)c1cccc(Nc2nc(Nc3ccc(F)c(Cl)c3)nc(N3CCOCC3)n2)c1	0.465 µg/mL (≈ 1.05 µM)	0.643 µg/mL (≈ 1.45 µM)	> 13.3 µg/mL	0%	3.81 µg/mL (≈ 8.61 µM)	5.32 µg/mL (≈ 12 µM)	0%	25%
COc1ccc(Nc2nc(Nc3ccccc3OC)nc(N3CCOCC3)n2)cc1	3.98 µg/mL (≈ 9.74 µM)	0.422 µg/mL (≈ 1.03 µM)	4.32 µg/mL (≈ 10.6 µM)	0%	1.19 µg/mL (≈ 2.91 µM)	2.08 µg/mL (≈ 5.1 µM)	0%	0%
Cc1cccc(Nc2nc(Nc3ccc4c(c3)OCO4)nc(N3CCOCC3)n2)c1	2.05 µg/mL (≈ 5.03 µM)	0.42 µg/mL (≈ 1.03 µM)	4.3 µg/mL (≈ 10.6 µM)	0%	1.06 µg/mL (≈ 2.62 µM)	1.82 µg/mL (≈ 4.49 µM)	0%	0%
COc1ccc(Cl)c2sc(NC(=O)c3ccc(Cl)cc3Cl)nc12	3.62 µg/mL (≈ 9.34 µM)	> 11.6 µg/mL	0.377 µg/mL (≈ 0.972 µM)	0%	> 11.6 µg/mL	4.96 µg/mL (≈ 12.8 µM)	0%	0%
COc1ccc(Cl)c2sc(NC(=O)c3ccc4c(c3)OCCO4)nc12	0.702 µg/mL (≈ 1.86 µM)	3.57 µg/mL (≈ 9.49 µM)	0.366 µg/mL (≈ 0.971 µM)	0%	> 11.3 µg/mL	3.43 µg/mL (≈ 9.09 µM)	53.4%	0%
